Laboratory results: ChEMBL document CHEMBL2062422, “Design, synthesis and biological evaluation of some novel thienopyrimidines and fused thienopyrimidines as anti-inflammatory agents” (Eur J Med Chem, 2012)

Legend:
[1] = system: Rattus norvegicus; test: Antiinflammatory activity in albino rat acute inflammatory model assessed as inhibition of formalin-induced paw edema at 10 mg/kg, po administered 1 hr post challenge measured after 1 hr; format: functional; details: in the assay text read “administered 1 hr prior to challenge” for “administered 1 hr post challenge”
Procedure, shortened: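 Rats were randomised into groups of five. Dosing was 10 mg/kg po, given 1 h before 2% formalin (0.1 mL) was injected subplantar into the left hind paw under light ether anaesthesia. […] Values are mean ± S.E., N = 5 rats.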

[2] = system: Rattus norvegicus; test: Antiinflammatory activity in albino rat sub-acute inflammatory model assessed as inhibition of formalin-induced paw edema at 10 mg/kg, po administered 1 hr post challenge for 7 consecutive days measured at day 8 of challenge; format: functional; details: in the assay text read “1 hr prior to challenge” for “1 hr post challenge”
[3] = system: Rattus norvegicus; test: Antiinflammatory activity in albino rat sub-acute inflammatory model assessed as inhibition of turpentine-induced granuloma pouch at 10 mg/kg, po administered 1 hr […] for 7 consecutive days measured at day 8 of challenge; format: functional
[4] = system: Rattus norvegicus; test: Antiinflammatory activity in albino rat acute inflammatory model assessed as inhibition of formalin-induced paw edema at 10 mg/kg, po administered 1 hr prior to challenge measured after 2 hr
[5] = system: Rattus norvegicus; test: Antiinflammatory activity in albino rat acute inflammatory model assessed as inhibition of formalin-induced paw edema at 10 mg/kg, po administered 1 hr prior to challenge measured after 4 hr
[6] = system: Rattus norvegicus; test: Antiinflammatory activity in albino rat sub-acute inflammatory model assessed as inhibition of formalin-induced paw edema at 10 mg/kg, po administered 1 hr prior to challenge for 7 consecutive days measured at day 1 of challenge
[7] = system: Rattus norvegicus; test: Ulcerogenic activity in albino rat assessed as hyperemia at 300 mg/kg/day administered as equal doses at 0 and 12 hrs for three consecutive days measured at 6 hrs post last dose; format: toxicity, organism-based; details: in vivo
Procedure, shortened: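 Male albino rats, 180–200 g, five per group, fasted 12 h with water ad libitum. Dosing was 300 mg/kg/day po, split into equal doses at 0 and 12 h, for 3 successive days. Controls received 1% gum acacia orally. Rats were killed with ether 6 h after the last dose. Stomachs were opened along the greater curvature, washed with cold saline and inspected under a 3X lens for hyperemia, hemorrhage, hemorrhagic erosion or ulcer.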

[8] = Ulcerogenic activity in po dosed albino rat measured after 24 hrs; format: toxicity, organism-based; details: in vivo
Procedure, shortened: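 Male albino rats (180–200 g), five per group, fasted 12 h with water ad libitum. Compounds given orally as two equal doses at 0 and 12 h on three successive days, 300 mg/kg per day. Control received 1% gum acacia po. Rats killed 6 h after the last dose. Stomachs opened along the greater curvature, washed with cold saline and inspected under 3X magnification for hyperemia, hemorrhage, erosion or ulcer.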

[9] = system: Rattus norvegicus; test: Acute toxicity in albino rat at 0.1 to 0.3 g/kg/, po measured after 24 hrs; details: in vivo
[10] = system: Rattus norvegicus; test: Antiinflammatory activity in albino rat acute inflammatory model assessed as inhibition of formalin-induced paw edema at 10 mg/kg, po administered 1 hr prior to challenge measured after 1 hr
[11] = system: Rattus norvegicus; test: Antiinflammatory activity in albino rat sub-acute inflammatory model assessed as inhibition of formalin-induced paw edema at 10 mg/kg, po administered 1 hr prior to challenge for 7 consecutive days measured at day 8 of challenge

| Compound | inhibition in vivo at 10 mg/kg [1] [%] | inhibition in vivo at 10 mg/kg [2] [%] | inhibition in vivo at 10 mg/kg [3] [%] | inhibition in vivo at 10 mg/kg [4] [%] | inhibition in vivo at 10 mg/kg [5] [%] | inhibition in vivo at 10 mg/kg [6] [%] | Activity [7] | LD50 at 24 h [8] [mg/kg] | Activity [9] | inhibition in vivo at 10 mg/kg [10] [%] | inhibition in vivo at 10 mg/kg [11] [%] |
| --- | --- | --- | --- | --- | --- | --- | --- | --- | --- | --- | --- |
| Cc1c(C(N)=O)sc2c1c(=O)n(Cc1ccccc1)c1nncn21 | 56 | 32 | 39.4 | 43 | 54 | 39 | – | – | – | – | – |
| Cc1c(C(N)=O)sc2c1c(=O)n(Cc1ccccc1)c1nnc(-c3ccccc3Cl)n21 | 37 | 30 | 35.7 | 43 | 49 | 33 | – | – | – | – | – |
| Cc1c(C(N)=O)sc2c1c(=O)n(Cc1ccccc1)c1n[nH]c(=O)n21 | 75 | 37 | 38.5 | 61 | 49 | 43 | Non-toxic | > 300 | Non-toxic | – | – |
| CC1=NN(c2nc3sc(C(N)=O)c(C)c3c(=O)n2Cc2ccccc2)C(=O)C1 | 37 | 34 | 38.9 | 48 | 46 | 39 | Non-toxic | > 300 | Non-toxic | – | – |
| Cc1c(C(N)=O)sc2nc(NN)n(Cc3ccccc3)c(=O)c12 | 69 | 43 | 44.8 | 61 | 51 | 43 | 10% | > 300 | Non-toxic | – | – |
| Cc1c(C(N)=O)sc2c1c(=O)n(Cc1ccccc1)c1nnc(-c3ccc(Br)cc3)n21 | – | 30 | 41.2 | 39 | 41 | 37 | – | – | – | 31 | – |
| Cc1c(C(N)=O)sc2nc(-n3nc(-c4ccc(Cl)cc4)cc3N)n(Cc3ccccc3)c(=O)c12 | 56 | 30 | 40.3 | 52 | 46 | 35 | Non-toxic | > 300 | Non-toxic | – | – |
| CSc1nc2sc(C(N)=O)c(C)c2c(=O)n1Cc1ccccc1 | 44 | – | 11.3 | 43 | 38 | 17 | – | – | – | – | 21 |
| CCOC(=O)CSc1nnc2n(Cc3ccccc3)c(=O)c3c(C)c(C(N)=O)sc3n12 | 56 | 36 | 41.2 | 61 | 49 | 41 | 20% | > 300 | Non-toxic | – | – |
| Cc1c(C(N)=O)sc2nc(S)n(Cc3ccccc3)c(=O)c12 | 25 | 5 | 4.07 | 0 | 5 | 4 | – | – | – | – | – |
| Cc1c(C(N)=O)sc2c1c(=O)n(Cc1ccccc1)c1n[nH]c(=S)n21 | 50 | 34 | 23.1 | 56 | 51 | 41 | 10% | > 300 | Non-toxic | – | – |
| Cc1c(C(N)=O)sc2nc(N/N=C/c3ccc(Br)cc3)n(Cc3ccccc3)c(=O)c12 | 69 | 34 | 34.4 | 39 | 44 | 39 | – | – | – | – | – |
| O=C([O-])Cc1ccccc1Nc1c(Cl)cccc1Cl.[Na+] [DICLOFENAC SODIUM] | 63 | – | – | – | – | – | Non-toxic | – | – | – | – |
| Cc1c(C(N)=O)sc2c1C(=O)N(Cc1ccccc1)C1=NN=C(c3ccc(Cl)cc3)CN12 | 44 | 37 | 38.5 | 43 | 46 | 46 | – | – | – | – | – |
| CCOC(=O)Cc1nnc2n(Cc3ccccc3)c(=O)c3c(C)c(C(N)=O)sc3n12 | – | 37 | 39.8 | – | – | 46 | – | – | – | – | – |
| Cc1cc(C)n(-c2nc3sc(C(N)=O)c(C)c3c(=O)n2Cc2ccccc2)n1 | 44 | 32 | 40.3 | 39 | 49 | 39 | – | – | – | – | – |
| CC(=O)N1N=C2N(Cc3ccccc3)C(=O)c3c(sc(C(N)=O)c3C)N2C1c1ccc(Br)cc1 (centres undefined) | – | 30 | 39.8 | 30 | 36 | 33 | – | – | – | 31 | – |
| COc1ccc2c(c1)c(CC(=O)O)c(C)n2C(=O)c1ccc(Cl)cc1 [INDOMETHACIN] | – | – | – | – | – | – | 100% | – | – | – | – |
